Assay results from ChEMBL document CHEMBL1135512 (J Med Chem, 2002).

How the values were obtained:
[1] = In vitro hemolytic concentration on uninfected erythrocytes.; assay type: functional, Homo sapiens
Procedure, shortened: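 Washed A+ human erythrocytes were held at 1.5% hematocrit in RPMI 1640 with 10% human serum, 25 mM HEPES and 25 mM NaHCO3. Drug (2 mM to 1 μM final, triplicate) was added for 42 h at 37 °C under 10% O2/6% CO2. Released hemoglobin in supernatant was measured with TMB/H2O2 at 455 nm. HC50 is relative to 5% saponin lysis, by nonlinear regression.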

[2] = system: Plasmodium falciparum; test: Percent reversal against Plasmodium falciparum W2 at 1 uM DEEA; assay type: functional
[3] = Dissociation constant (pKa); assay type: physicochemical
[4] = Partition coefficient (logD7.0); assay type: physicochemical; details: octanol/water, pH 7; read-out: logD
[5] = Cytotoxicity against Chinese hamster ovary cells; assay type: cell-based, Cricetulus griseus
Procedure, shortened: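 Cells were then exposed to graded drug concentrations for 48 h at 37 °C, 5% CO2. MTT (1 mg/mL in PBS) was added for 3 h, and formazan was dissolved in DMSO and read at 570/630 nm. IC50 came from nonlinear regression versus drug-free wells.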

[6] = system: Plasmodium falciparum; test: In vitro inhibitory activity against multidrug-resistant Plasmodium falciparum W2 Indochina; assay type: functional, organism-based; details: Plasmodium falciparum
Procedure, shortened: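 Clone W2 (Indochina), sorbitol-synchronized, was grown in RPMI 1640 with 10% human serum, 25 mM HEPES and 25 mM NaHCO3, at final parasitemia 0.5% and hematocrit 1.5%. The drug was present for 48 h at 37 °C under 10% O2/6% CO2/84% N2. Growth was read as 3H-hypoxanthine uptake (1 μCi/well). IC50 came from nonlinear regression of log-dose/response as the geometric mean with 95% CI.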

[7] = Partition coefficient (logP); assay type: physicochemical; details: octanol/water; read-out: logP
[8] = system: Plasmodium falciparum; test: Accumulation coefficient of chloroquine at 1 um-10 uM of DEEA against Plasmodium falciparum W2;Range is from 14-15; assay type: functional
Procedure, shortened: (§1)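 W2 infected erythrocytes were suspended in RPMI 1640 with 25 mM HEPES and 25 mM NaHCO3 (2% parasitemia, 2% hematocrit). They were mixed over silicone oil with buffer holding [3H]CQ (26 Ci/mmol) plus DEEA at 1 or 10 μM. Incubation was 1 h at 37 °C under 10% O2/6% CO2/84% N2, followed by 1 min centrifugation. Ratio = parasite [3H]CQ (infected minus uninfected cells) / same-volume buffer.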

[9] = system: Plasmodium falciparum; test: Accumulation coefficient of chloroquine at 1 uM -10 uM of DEEA against Plasmodium falciparum W2; Range is from 15-101; assay type: functional; procedure, shortened: as §1
[10] = system: Plasmodium falciparum; test: Concentration required to reduce chloroquine IC50 by 50%; assay type: functional, organism-based; details: Plasmodium falciparum
Procedure, shortened: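 Synergy isotopic microtest on sorbitol-synchronized W2 (Indochina) and 3D7 in RPMI 1640 with 10% human serum, HEPES/NaHCO3, parasitemia 0.5%, hematocrit 1.5%. CQ was combined with subinhibitory fixed DEEA concentrations, and 3H-hypoxanthine was added for 48 h at 37 °C under 10% O2/6% CO2/84% N2. Reversal IC50 is the DEEA concentration halving CQ IC50, found by nonlinear regression of log-dose/IC50.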

[11] = system: Plasmodium falciparum; test: Accumulation coefficient of chloroquine at 1 uM-10 uM of DEEA against Plasmodium falciparum W2; Range is from 16-71; assay type: functional; procedure, shortened: as §1
[12] = system: Plasmodium falciparum; test: Accumulation coefficient of chloroquine at 1 uM-10 uM of DEEA against Plasmodium falciparum W2; Range is from 19-23; assay type: functional; procedure, shortened: as §1
[13] = system: Plasmodium falciparum; test: Accumulation coefficient of chloroquine at 1 uM-10 uM of DEEA against Plasmodium falciparum W2; assay type: functional; procedure, shortened: as §1
[14] = system: Plasmodium falciparum; test: Percent reversal against Plasmodium falciparum W2 at 1 uM DEEA
[15] = system: Plasmodium falciparum; test: Accumulation coefficient of chloroquine at 1 uM-10 uM of DEEA against Plasmodium falciparum W2; Range is from 62-63; assay type: functional
[16] = system: Plasmodium falciparum; test: Accumulation coefficient of chloroquine at 1 uM-10 uM of DEEA against Plasmodium falciparum W2; Range is from 18-16; assay type: functional

Row | Structure (SMILES) | HC50 [1] [µM] | Reversal [2] [%] | pKa [3] | logD [4] | Cytotoxicity [5] [µM] | IC50 [6] [µM] | logP [7] | Accumulation coefficient [8] | Accumulation coefficient [9] | IC50 [10] [µM] | Accumulation coefficient [11] | Accumulation coefficient [12] | Accumulation coefficient [13] | Reversal [14] [%] | Accumulation coefficient [15] | Accumulation coefficient [16]
1 | CC1C2c3ccccc3C(c3ccccc32)C1C(=O)Nc1ccccn1 (stereo unspecified) | 1827 | 0 | 5.27 | 4.16 | 205 | 302 | 4.17 | 15 |  |  |  |  |  |  |  | 
2 | CC1C2c3ccccc3C(c3ccccc32)C1C(=O)Nc1ccncc1 (stereo unspecified) | >2000 | 21 | 5.27 | 3.85 | > 500 | 833 | 3.85 |  | 101 | 1490 |  |  |  |  |  | 
3 | CN(C)CCNC1CC2c3ccccc3C1c1ccccc12 (stereo unspecified) | 644 | 63 | 9.48 | -1.5 | 695 | 8 | 3.17 |  |  | 0.8 | 71 |  |  |  |  | 
4 | CC1C2c3ccccc3C(c3ccccc32)C1C(=O)/N=C/N(C)C (stereo unspecified) | >2000 | 0 |  | 3.26 | > 2000 | 51 | 3.26 |  |  | 40 |  | 23 |  |  |  | 
5 | CC1C2c3ccccc3C(c3ccccc32)C1C(N)=O (stereo unspecified) | >2000 |  | -0.89 | 2.89 | > 2000 | 41 | 2.89 |  |  | 20 |  |  | 22 | 0 |  | 
6 | CCOC(=O)C1C2c3ccccc3C(c3ccccc32)C1N(C)C (stereo unspecified) | >2000 | 0 | 7.48 | 3 | > 2000 | 34 | 3.6 |  |  | 3.1 |  |  |  |  | 63 | 
7 | CN(C)C1C2c3ccccc3C(c3ccccc32)C1C(=O)O (stereo unspecified) | >2000 | 0 | 8.3 | 0.1 | > 2000 | > 50 | 2.7 |  |  | > 100 |  |  |  |  |  | 18
